Source: ChEMBL document CHEMBL1127442, “Triazolinone biphenylsulfonamide derivatives as orally active angiotensin II antagonists with potent AT1 receptor affinity and enhanced AT2 affinity” (J Med Chem, 1994)
Several values for one entry are separate records, joined by “and”; a condition that tells them apart may be missing. Equal entries are not always repeated. Activity calls are given as the source filed them. The rule behind the calls is not given here.

How the values were obtained:
[1] = molecular target: T1, Type-2 angiotensin II receptor (Rattus norvegicus, UniProt P35351); experiment: In vitro inhibitory activity against angiotensin II rat midbrain AT2 receptor using radioligand [125I]-Sar Ile-AII
T1 sequence (P35351 whole entry): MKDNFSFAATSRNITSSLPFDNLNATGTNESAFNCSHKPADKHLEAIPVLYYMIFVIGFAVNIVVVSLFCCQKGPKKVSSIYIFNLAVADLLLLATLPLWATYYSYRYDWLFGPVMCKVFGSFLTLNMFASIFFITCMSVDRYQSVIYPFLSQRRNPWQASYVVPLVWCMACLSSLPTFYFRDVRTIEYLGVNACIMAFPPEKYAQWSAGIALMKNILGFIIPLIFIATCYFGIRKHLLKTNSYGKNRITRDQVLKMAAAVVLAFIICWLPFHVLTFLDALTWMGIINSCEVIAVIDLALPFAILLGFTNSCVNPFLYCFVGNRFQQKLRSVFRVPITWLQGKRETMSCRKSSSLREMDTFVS
How it was run: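 Dithiothreitol ([…]) was added to the assay mixture to abolish residual AT1 binding. Tubes were run in duplicate, and IC50 came from nonlinear regression of displacement curves.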

[2] = molecular target: T2, Type-1 angiotensin II receptor (Oryctolagus cuniculus, UniProt P34976); experiment: In vitro inhibitory activity against angiotensin II rabbit aorta AT1 receptor using radioligand [125I]-Sar Ile-AII; assay type: tissue-based
T2 sequence (P34976 whole entry): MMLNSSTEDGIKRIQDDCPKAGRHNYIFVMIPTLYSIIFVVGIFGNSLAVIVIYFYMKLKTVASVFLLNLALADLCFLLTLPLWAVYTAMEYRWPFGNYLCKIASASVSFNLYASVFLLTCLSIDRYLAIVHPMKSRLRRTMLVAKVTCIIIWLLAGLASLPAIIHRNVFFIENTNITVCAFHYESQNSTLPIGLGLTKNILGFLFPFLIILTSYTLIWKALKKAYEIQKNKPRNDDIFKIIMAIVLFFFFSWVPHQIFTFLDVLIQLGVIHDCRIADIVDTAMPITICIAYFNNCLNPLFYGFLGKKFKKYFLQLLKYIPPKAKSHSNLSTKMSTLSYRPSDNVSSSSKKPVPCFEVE

[3] = system: Rattus norvegicus; experiment: (§1) Time from onset of action until significant (i.e., >=30%) inhibition of pressor response is no longer observed, at 0.3 (mg/kg) peroral dose; assay type: functional
How it was run: (§2)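 Conscious catheterized male Sprague-Dawley rats received compound iv or po as the water-soluble potassium salt, or in PEG 400 orally. AII (0.1 μg/kg iv) boluses were repeated at intervals while the compound was active.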

[4] = system: Rattus norvegicus; experiment: (§3) Time from onset of action until significant (i.e., >=30%) inhibition of pressor response is no longer observed, at 1 (mg/kg) intravenous dose; assay type: functional
[5] = system: Rattus norvegicus; experiment: Inhibition of AII pressor response by the compound in conscious, normotensive rats, at 0.3 (mg/kg) peroral dose; assay type: functional
How it was run: (§4)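 Male Sprague-Dawley rats (300-400 g) were conscious and catheterized for iv dosing and arterial pressure. Compound was given iv or po as the potassium salt in water, with PEG 400 for some oral doses. […] Peak inhibition is the mean of ≥2 rats.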

[6] = system: Rattus norvegicus; experiment: Inhibition of AII pressor response by the compound in conscious, normotensive rats, at 1 (mg/kg) intravenous dose; assay type: functional; how it was run: as §4
[7] = system: Rattus norvegicus; experiment: Time from onset of action until significant (i.e., >=30%) inhibition of pressor response is no longer observed, at 1 (mg/kg) peroral dose; assay type: functional; how it was run: as §2
[8] = system: Rattus norvegicus; experiment: Inhibition of AII pressor response by the compound in conscious, normotensive rats, at 1 (mg/kg) peroral dose; assay type: functional; how it was run: as §4
[9] = system: Rattus norvegicus; experiment: Inhibition of AII pressor response by the compound in conscious, normotensive rats, at 0.3 (mg/kg) intravenous dose; assay type: functional; how it was run: as §4
[10] = system: Rattus norvegicus; experiment: Time from onset of action until significant (i.e., >=30%) inhibition of pressor response is no longer observed, at 0.1 (mg/kg) peroral dose; assay type: functional; how it was run: as §2
[11] = system: Rattus norvegicus; experiment: Time from onset of action until significant (i.e., >=30%) inhibition of pressor response is no longer observed, at 0.1 (mg/kg) intravenous dose; assay type: functional; how it was run: as §2
[12] = system: Rattus norvegicus; experiment: Inhibition of AII pressor response by the compound in conscious, normotensive rats, at 0.1 (mg/kg) intravenous dose; assay type: functional; how it was run: as §4
[13] = system: Rattus norvegicus; experiment: Inhibition of AII pressor response by the compound in conscious, normotensive rats, at 0.1 (mg/kg) peroral dose; assay type: functional; how it was run: as §4
[14] = system: Monkey; experiment: as §1; assay type: functional, Cercopithecidae; conditions: in the assay text read “intravenous” for “peroral”
[15] = system: Monkey; experiment: Time from onset of action until significant (i.e., >=30%) inhibition of pressor response is no longer observed, at 10 (mg/kg) peroral dose; assay type: functional, Cercopithecidae
How it was run: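 Conscious rhesus monkeys were pretreated with furosemide (5 mg/kg iv) and fasted 18 h. Compound was given orally by nasogastric tube, and AII challenges were given iv via a venous catheter, otherwise as in rats.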

[16] = system: Monkey; experiment: Inhibition of AII pressor response by the compound in conscious, normotensive monkey, at 0.3 (mg/kg) intravenous dose; assay type: functional, Cercopithecidae
How it was run: (§5)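 Rhesus monkeys were conscious, given furosemide (5 mg/kg iv) the prior evening, and fasted 18 h with water available. They sat chaired with minimal restraint. AII and iv compound went through saphenous or brachial vein catheters, and oral compound by nasogastric tube. Peak % inhibition of the AII pressor response was measured otherwise as in the rat protocol.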

[17] = system: Monkey; experiment: Inhibition of AII pressor response by the compound in conscious, normotensive monkey, at 10 (mg/kg) peroral dose; assay type: functional, Cercopithecidae; how it was run: as §5
[18] = system: Rattus norvegicus; experiment: Time from onset of action until significant (i.e., >=30%) inhibition of pressor response is no longer observed, at 3 (mg/kg) intravenous dose; assay type: functional; how it was run: as §2
[19] = system: Monkey; experiment: Inhibition of AII pressor response by the compound in conscious, normotensive monkey, at 3 (mg/kg) peroral dose; NA= Not active; assay type: functional, organism-based; conditions: Cercopithecidae; how it was run: as §5
[20] = system: Monkey; conditions: Cercopithecidae
[21] = system: Monkey; experiment: as §3; assay type: functional, Cercopithecidae
[22] = system: Rattus norvegicus; experiment: Time from onset of action until significant (i.e., >=30%) inhibition of pressor response is no longer observed, at 0.3 (mg/kg) peroral dose; NA= Not active; assay type: functional, organism-based; how it was run: as §2
[23] = system: Rattus norvegicus; experiment: Inhibition of AII pressor response by the compound in conscious, normotensive rats, at 3 (mg/kg) intravenous dose; assay type: functional; how it was run: as §4
[24] = Inhibition of AII pressor response by the compound in conscious, normotensive rhesus monkeys, at 1 (mg/kg) intravenous dose
[25] = Inhibition of AII pressor response by the compound in conscious, normotensive rhesus monkeys, at 0.3 (mg/kg) intravenous dose
[26] = system: Monkey; experiment: Time from onset of action until significant (i.e., >=30%) inhibition of pressor response is no longer observed, at 10 (mg/kg) peroral dose
[27] = system: Rattus norvegicus; experiment: Inhibition of AII pressor response by the compound in conscious, normotensive rats, at 3 (mg/kg) peroral dose; assay type: functional; how it was run: as §4
[28] = system: Rattus norvegicus; experiment: Time from onset of action until significant (i.e., >=30%) inhibition of pressor response is no longer observed, at 3 (mg/kg) peroral dose; assay type: functional

Row | SMILES | IC50 [1] [nM] | IC50 [2] [nM] | Duration [3] | Duration [4] [h] | Inhibition [6] [%] | Duration [7] [h] | Inhibition [8] [%] | Inhibition [9] [%] | also measured
1 | CCCCc1nn(-c2ccccc2C(F)(F)F)c(=O)n1Cc1ccc(-c2ccccc2S(=O)(=O)NC(=O)C2CC2(F)F)cc1 (stereo not drawn) | 86 | 0.64 | >4 h | >5 | 80 | – | – | – | Inhibition [5]: 59%
2 | CCCCc1nn(-c2ccccc2C(F)(F)F)c(=O)n1Cc1ccc(-c2ccccc2S(=O)(=O)NC(=O)c2cccs2)cc1 | 540 | 0.94 | – | >5.5 | 76 | 4.3 | 61 | – | –
3 | CCCCc1nn(-c2ccccc2C(F)(F)F)c(=O)n1Cc1ccc(-c2ccccc2S(=O)(=O)NC(=O)c2ccccc2C)cc1 | 110 | 0.56 | – | >6 | 89 | >2 | 57 | – | –
4 | CCCCc1nn(-c2ccccc2C(F)(F)F)c(=O)n1Cc1ccc(-c2ccccc2S(=O)(=O)NC(=O)OCC(C)C)cc1 | 170 | 0.42 | >5 h and >3.5 h | >6 | 72 | >5 | 63 | 65 | Inhibition [5]: 61%
5 | CCCCc1nn(-c2ccccc2C(F)(F)F)c(=O)n1Cc1ccc(-c2ccccc2S(=O)(=O)NC(=O)OC(C)(C)C)cc1 | 17 | 0.45 | >4.5 h and >3.5 h | >6 | – | >6 | – | 78 | Duration [10]: >3 h; Duration [11]: >4.5 h; Inhibition [12]: 76%; Inhibition [5]: 81%; Inhibition [13]: 77%
6 | CCCCc1nn(-c2ccccc2C(F)(F)F)c(=O)n1Cc1ccc(-c2ccccc2S(=O)(=O)NC(=O)C2CC2(C)C)cc1 (stereo not drawn) | 220 | 0.36 | >5.5 h | – | – | >6 | 76 | 84 | Duration [14]: 3.5 h
7 | CCCCc1nc(Cl)c(CO)n1Cc1ccc(-c2ccccc2-c2nnn[nH]2)cc1 [LOSARTAN] | – | – | 5.5 h | – | 78 | – | 58 | 52 | Duration [14]: 0.1 h; Duration [15]: 2.1 h; Inhibition [16]: 49%; Inhibition [17]: 50%; Duration [18]: >6 h; inhibition [19]: inactive; Duration [20]: inactive
8 | CCCCc1nn(-c2ccccc2C(F)(F)F)c(=O)n1Cc1ccc(-c2ccccc2S(=O)(=O)NC(=O)c2ccccc2)cc1.ClCCl | 300 | 0.43 | <0.5 h | – | – | – | – | 31 | Duration [14]: 5 h; Duration [21]: >6 h; Duration [18]: >6 h; Duration [22]: inactive; inhibition [5]: inactive; Inhibition [23]: 87%; Inhibition [24]: 88%; Inhibition [25]: 80%; Duration [26]: >4 h
9 | CCCCc1nn(-c2ccccc2C(F)(F)F)c(=O)n1Cc1ccc(-c2ccccc2S(=O)(=O)NC(=O)CC(C)(C)C)cc1 | 46 | 1.1 | >5.5 h | – | – | – | – | 69 | –
10 | CCCCc1nn(-c2ccccc2C(F)(F)F)c(=O)n1Cc1ccc(-c2ccccc2S(=O)(=O)NC(=O)c2occc2C)cc1 | 46 | 0.21 | – | >6 | 92 | >3.5 | 71 | – | –
11 | CCCCc1nn(-c2ccccc2C(F)(F)F)c(=O)n1Cc1ccc(-c2ccccc2S(=O)(=O)NC(=O)c2ccccc2Cl)cc1 | 36 | 0.11 | – | >24 | – | >6 | – | – | –
12 | CCCCc1nn(-c2ccccc2C(F)(F)F)c(=O)n1Cc1ccc(-c2ccccc2S(=O)(=O)NC(=O)c2sccc2Cl)cc1 | 30 | 0.27 | >5 h | >6 | 90 | – | – | – | Inhibition [5]: 64%
13 | CCCCc1nn(-c2ccccc2C(F)(F)F)c(=O)n1Cc1ccc(-c2ccccc2S(=O)(=O)NC(=O)C(C)C)cc1 | 150 | 0.8 | – | >6 | 100 | 1.3 | 45 | – | –
14 | O=C(NS(=O)(=O)c1ccccc1-c1ccc(Cn2c(CCCC(F)(F)F)nn(-c3ccccc3C(F)(F)F)c2=O)cc1)c1ccccc1Cl | 910 | 0.36 | – | 2.4 | 67 | – | – | – | Inhibition [27]: 76%; Duration [28]: >24 h
15 | CCCCc1nn(-c2ccccc2C(F)(F)F)c(=O)n1Cc1ccc(-c2ccccc2NS(=O)(=O)C(F)(F)F)cc1 | 5500 | 1.8 | – | – | – | – | – | – | –
